In ChEMBL document CHEMBL1150763, “Discovery of imidazo[1,5-c]imidazol-3-ones: weakly basic, orally active factor Xa inhibitors” (J Med Chem, 2008):

Columns and labels:
Coagulation factor X = Coagulation factor X (Homo sapiens, UniProt P00742); experiment: Inhibition of human factor 10a
Plasma [1] = experiment: Anticoagulant potency in human plasma assessed as concentration required to double the time to clot formation by PT assay; assay type: functional
Summary of the method: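 Human normal plasma mixed with compound dilutions in DMSO (1.5 µL into 48.5 µL), preincubated 4 min at 37 °C, clotting started with thromboplastin and timed on an automatic coagulometer. Prolongation relative to DMSO; concentration doubling clotting time derived by least-squares regression; mean of duplicates.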

[2] = Basicity, pKa by titration method; assay type: physicochemical
Plasma [3] = experiment: Anticoagulant potency in mouse plasma assessed as concentration required to double the time to clot formation by PT assay; assay type: functional
Plasma [4] = experiment: Anticoagulant activity in mouse plasma assessed as ratio of prothrombin time in drug to untreated control at 30 mg/kg, po; assay type: functional
Summary of the method: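 Male ICR mice (30-35 g), fasted >12 h, dosed orally at 30 mg/kg as suspension in 0.5% methylcellulose; vehicle controls. Citrated aortic blood drawn 1 h post-dose under pentobarbital anaesthesia, spun 1000g 10 min to platelet-poor plasma. PT on 50 µL plasma preincubated 4 min at 37 °C, started with thromboplastin; clotting time expressed relative to control group (n = 3).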

CYP3A4 = CYP3A4 (Homo sapiens, UniProt P08684); experiment: Inhibition of CYP3A4 expressed in human B-lymphoblastoid cells at 10 uM; assay type: ADME, cell-based
Sequence of CYP3A4 (P08684 whole entry): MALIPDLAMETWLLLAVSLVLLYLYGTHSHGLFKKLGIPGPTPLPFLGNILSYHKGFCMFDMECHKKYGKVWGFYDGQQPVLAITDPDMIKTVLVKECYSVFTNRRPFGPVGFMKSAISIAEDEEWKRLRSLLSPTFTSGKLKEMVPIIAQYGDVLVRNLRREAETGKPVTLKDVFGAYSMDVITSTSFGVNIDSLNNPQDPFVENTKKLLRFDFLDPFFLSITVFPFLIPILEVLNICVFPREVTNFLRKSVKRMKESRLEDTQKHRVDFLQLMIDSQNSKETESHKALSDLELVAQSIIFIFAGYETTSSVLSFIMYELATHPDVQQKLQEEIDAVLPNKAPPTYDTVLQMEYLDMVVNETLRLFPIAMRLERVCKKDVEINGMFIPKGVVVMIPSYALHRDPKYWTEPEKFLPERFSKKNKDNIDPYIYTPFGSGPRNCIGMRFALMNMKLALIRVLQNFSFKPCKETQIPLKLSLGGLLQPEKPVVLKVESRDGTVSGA
Summary of the method: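 Recombinant CYP3A4 (10 nM, from CYP3A4-expressing human B-lymphoblastoid cells) incubated with 100 µM testosterone and 10 µM test compound for 30 min at 37 °C; 6β-hydroxytestosterone formation quantified by HPLC-UV.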

physchem = conditions: buffer, pH 7.4
Prothrombin = Prothrombin (Homo sapiens, UniProt P00734); experiment: Inhibition of thrombin
[5] = Inhibition of trypsin
Plasminogen = Plasminogen (Homo sapiens, UniProt P00747); experiment: Inhibition of plasmin
Sequence of Plasminogen (P00747 97-580 limits assumed): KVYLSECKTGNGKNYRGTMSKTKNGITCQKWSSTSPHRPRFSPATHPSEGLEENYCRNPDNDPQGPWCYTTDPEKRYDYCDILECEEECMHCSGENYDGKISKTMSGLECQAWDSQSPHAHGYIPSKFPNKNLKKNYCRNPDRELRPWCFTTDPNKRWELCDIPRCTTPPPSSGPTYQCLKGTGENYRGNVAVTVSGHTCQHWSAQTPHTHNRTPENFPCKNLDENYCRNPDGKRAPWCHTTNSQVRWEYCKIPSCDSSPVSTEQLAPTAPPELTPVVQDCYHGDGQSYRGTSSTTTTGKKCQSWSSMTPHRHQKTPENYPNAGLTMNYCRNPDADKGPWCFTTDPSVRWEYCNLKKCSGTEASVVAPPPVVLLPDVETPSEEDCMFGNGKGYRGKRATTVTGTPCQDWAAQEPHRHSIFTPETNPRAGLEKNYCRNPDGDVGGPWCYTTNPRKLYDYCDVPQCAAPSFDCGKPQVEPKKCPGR
Sequence of Plasminogen (P00747 581-810 limits assumed): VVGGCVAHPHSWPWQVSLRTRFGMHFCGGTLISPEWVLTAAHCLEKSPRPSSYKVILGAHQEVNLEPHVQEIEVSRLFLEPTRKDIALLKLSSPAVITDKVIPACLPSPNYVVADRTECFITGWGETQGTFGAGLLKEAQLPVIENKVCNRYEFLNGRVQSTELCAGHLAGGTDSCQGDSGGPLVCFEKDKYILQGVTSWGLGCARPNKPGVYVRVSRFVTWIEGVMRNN

[6] = molecular target: Tissue-type plasminogen activator (Homo sapiens, UniProt P00750); experiment: Inhibition of tPA
Sequence of Tissue-type plasminogen activator (P00750 whole entry): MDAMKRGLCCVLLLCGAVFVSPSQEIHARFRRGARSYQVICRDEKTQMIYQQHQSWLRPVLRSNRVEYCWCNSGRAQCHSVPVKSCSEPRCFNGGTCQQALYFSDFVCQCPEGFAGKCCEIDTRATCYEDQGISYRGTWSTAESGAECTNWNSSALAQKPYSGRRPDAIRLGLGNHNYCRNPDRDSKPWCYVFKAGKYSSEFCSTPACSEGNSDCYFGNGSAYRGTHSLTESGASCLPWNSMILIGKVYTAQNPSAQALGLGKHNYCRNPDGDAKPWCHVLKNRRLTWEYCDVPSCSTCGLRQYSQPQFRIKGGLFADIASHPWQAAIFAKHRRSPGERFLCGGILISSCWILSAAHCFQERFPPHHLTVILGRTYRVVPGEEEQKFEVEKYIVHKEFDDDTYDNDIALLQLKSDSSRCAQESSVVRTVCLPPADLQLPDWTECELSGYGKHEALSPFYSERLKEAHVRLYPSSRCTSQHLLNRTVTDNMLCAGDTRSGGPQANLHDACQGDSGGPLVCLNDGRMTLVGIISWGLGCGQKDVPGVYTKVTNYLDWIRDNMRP

[7] = Cmin in Sprague-Dawley rat in fed state at 0.3 mg, iv after 5 mins; assay type: ADME, organism-based; conditions: in vivo, read-out: Cmin
Summary of the method: (§1)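 Male SD rats (8 weeks old) or cynomolgus monkeys, n = 3, given 0.3 mg/kg intravenously in DMA/PEG400. Blood sampled at 5, 10, 15, 30 min and 1, 2, 4, 8, 24 h (rat tail vein, monkey femoral vein); acetonitrile-deproteinized plasma diluted in pH 3.0 ammonium formate and quantified by LC/MS/MS.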

[8] = AUC (0 to 24 hrs) in Sprague-Dawley rat in fed state at 0.3 mg, iv; assay type: ADME, organism-based; set-up: time < 24 hr, dose 0.3 mg, route intravenous; conditions: plasma
Summary of the method: (§2)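 Male SD (IGS) rats, 8 weeks old, n = 3, fasted or fed; dosed iv at 0.3 mg/kg in DMA/PEG400 or orally at 3 mg/kg as 0.5% methylcellulose suspension. Tail-vein blood drawn 5 min–24 h (iv) or 15 min–24 h (po). Plasma deproteinized with acetonitrile, diluted in 0.01 mol/L HCO₂NH₄ pH 3.0, and quantified by LC/MS/MS in positive ion mode.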

[9] = Mean residence time in Sprague-Dawley rat in fed state at 0.3 mg, iv; assay type: ADME, organism-based; conditions: in vivo; summary of the method: as §1
[10] = Volume of distribution in steady state in Sprague-Dawley rat in fed state at 0.3 mg, iv; assay type: ADME, organism-based; conditions: in vivo, read-out: Vdss; summary of the method: as §1
[11] = Total clearance in Sprague-Dawley rat in fed state at 0.3 mg, iv; assay type: ADME, organism-based; conditions: in vivo; summary of the method: as §1
[12] = Cmin in cynomolgus monkey in fed state at 0.3 mg, iv after 5 mins; assay type: ADME, organism-based, Macaca fascicularis; conditions: in vivo, read-out: Cmin; summary of the method: as §1
[13] = AUC (0 to 24 hrs) in cynomolgus monkey in fed state at 0.3 mg, iv; assay type: ADME, organism-based, Macaca fascicularis; set-up: dose 0.3 mg, time < 24 hr, route intravenous; conditions: plasma
Summary of the method: (§3)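 Male cynomolgus monkeys, n = 3, fasted or fed; single dose iv 0.3 mg/kg (DMA/PEG400) or po 3 mg/kg (0.5% methylcellulose suspension). Femoral-vein blood sampled 5 min–24 h after iv, 15 min–24 h after oral. Plasma deproteinized with acetonitrile, supernatant diluted in 0.01 mol/L HCO₂NH₄ pH 3.0, drug measured by LC/MS/MS.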

[14] = Mean residence time in cynomolgus monkey in fed state at 0.3 mg, iv; assay type: ADME, organism-based, Macaca fascicularis; conditions: in vivo; summary of the method: as §1
[15] = Volume of distribution in steady state in cynomolgus monkey in fed state at 0.3 mg, iv; assay type: ADME, organism-based, Macaca fascicularis; conditions: in vivo, read-out: Vdss; summary of the method: as §1
[16] = Total clearance in cynomolgus monkey in fed state at 0.3 mg, iv; assay type: ADME, organism-based, Macaca fascicularis; conditions: in vivo; summary of the method: as §1
[17] = Cmax in Sprague-Dawley rat in fed state at 3 mg/kg, po; assay type: ADME, organism-based; set-up: dose 3 mg/kg, route oral; conditions: in vivo
Summary of the method: (§4)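 Male animals (SD rats 8 weeks old or cynomolgus monkeys, n = 3), fasted or fed, given 3 mg/kg orally as 0.5% methylcellulose suspension. Blood at 15, 30 min and 1, 2, 4, 8, 24 h (rat tail vein, monkey femoral vein); plasma deproteinized with acetonitrile, diluted in pH 3.0 ammonium formate, analysed by LC/MS/MS in positive ion mode.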

[18] = Tmax in Sprague-Dawley rat in fed state at 3 mg/kg, po; assay type: ADME, organism-based; set-up: dose 3 mg/kg, route oral; conditions: in vivo; summary of the method: as §4
[19] = AUC (0 to 24 hrs) in Sprague-Dawley rat in fed state at 3 mg/kg, po; assay type: ADME, organism-based; set-up: time < 24 hr, dose 3 mg/kg, route oral; conditions: plasma; summary of the method: as §2
[20] = Mean residence time in Sprague-Dawley rat in fed state at 3 mg/kg, po; assay type: ADME, organism-based; set-up: dose 3 mg/kg, route oral; conditions: in vivo; summary of the method: as §4
[21] = Bioavailability in Sprague-Dawley rat in fed state at 3 mg/kg, po; assay type: ADME, organism-based; conditions: in vivo
Summary of the method: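 Male SD (IGS) rats, 8 weeks old, n = 3, fed or fasted. Dosed iv at 0.3 mg/kg in DMA/PEG400 and po at 3 mg/kg as a 0.5% methylcellulose suspension. Tail-vein blood taken at 15, 30 min and 1, 2, 4, 8, 24 h after oral dosing (iv adds 5 and 10 min). Plasma deproteinized with acetonitrile and assayed by LC/MS/MS.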

[22] = Cmax in cynomolgus monkey in fed state at 3 mg/kg, po; assay type: ADME, organism-based, Macaca fascicularis; set-up: dose 3 mg/kg, route oral; conditions: in vivo; summary of the method: as §4
[23] = Tmax in cynomolgus monkey in fed state at 3 mg/kg, po; assay type: ADME, organism-based, Macaca fascicularis; set-up: dose 3 mg/kg, route oral; conditions: in vivo; summary of the method: as §4
[24] = AUC (0 to 24 hrs) in cynomolgus monkey in fed state at 3 mg/kg, po; assay type: ADME, organism-based, Macaca fascicularis; set-up: time < 24 hr, dose 3 mg/kg, route oral; conditions: plasma; summary of the method: as §3
[25] = Mean residence time in cynomolgus monkey in fed state at 3 mg/kg, po; assay type: ADME, organism-based, Macaca fascicularis; set-up: dose 3 mg/kg, route oral; conditions: in vivo; summary of the method: as §4
[26] = Bioavailability in cynomolgus monkey in fed state at 3 mg/kg, po; assay type: ADME, organism-based, Macaca fascicularis; conditions: in vivo
Summary of the method: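 Male cynomolgus monkeys, fed, given 3 mg/kg orally as 0.5% methylcellulose suspension and 0.3 mg/kg iv in DMA/PEG400 (n = 3); femoral vein plasma sampled to 24 h, deproteinized with acetonitrile and quantified by LC/MS/MS.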

[27] = Cmax in Sprague-Dawley rat in fasted state at 3 mg/kg, po; assay type: ADME, organism-based; set-up: dose 3 mg/kg, route oral; conditions: in vivo; summary of the method: as §4
[28] = Tmax in Sprague-Dawley rat in fasted state at 3 mg/kg, po; assay type: ADME, organism-based; set-up: dose 3 mg/kg, route oral; conditions: in vivo; summary of the method: as §4
[29] = Mean residence time in Sprague-Dawley rat in fasted state at 3 mg/kg, po; assay type: ADME, organism-based; set-up: dose 3 mg/kg, route oral; conditions: in vivo; summary of the method: as §4
[30] = AUC (0 to 24 hrs) in Sprague-Dawley rat in fasted state at 3 mg/kg, po; assay type: ADME, organism-based; set-up: time < 24 hr, dose 3 mg/kg, route oral; conditions: plasma; summary of the method: as §2
[31] = Cmax in cynomolgus monkey in fasted state at 3 mg/kg, po; assay type: ADME, organism-based, Macaca fascicularis; set-up: dose 3 mg/kg, route oral; conditions: in vivo; summary of the method: as §4
[32] = Tmax in cynomolgus monkey in fasted state at 3 mg/kg, po; assay type: ADME, organism-based, Macaca fascicularis; set-up: dose 3 mg/kg, route oral; conditions: in vivo; summary of the method: as §4
[33] = Mean residence time in cynomolgus monkey in fasted state at 3 mg/kg, po; assay type: ADME, organism-based, Macaca fascicularis; set-up: dose 3 mg/kg, route oral; conditions: in vivo; summary of the method: as §4
[34] = AUC (0 to 24 hrs) in cynomolgus monkey in fasted state at 3 mg/kg, po; assay type: ADME, organism-based, Macaca fascicularis; set-up: time < 24 hr, dose 3 mg/kg, route oral; conditions: plasma; summary of the method: as §3
Rattus norvegicus [35] = experiment: Effect on bleeding time in Sprague-Dawley rat at 30 mg/kg, po; assay type: functional
Summary of the method: (§5)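 Male Sprague-Dawley rats (7 weeks old) dosed orally 30 min beforehand, then anaesthetized with pentobarbital; tail transected 2-3 mm from tip, blood blotted every 30 s until bleeding stopped or 30 min elapsed; mean ± SEM, n = 6.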

Rattus norvegicus [36] = experiment: Effect on bleeding time in Sprague-Dawley rat at 100 mg/kg, po; assay type: functional; summary of the method: as §5

Sequence of Coagulation factor X (P00742 41-179 limits assumed): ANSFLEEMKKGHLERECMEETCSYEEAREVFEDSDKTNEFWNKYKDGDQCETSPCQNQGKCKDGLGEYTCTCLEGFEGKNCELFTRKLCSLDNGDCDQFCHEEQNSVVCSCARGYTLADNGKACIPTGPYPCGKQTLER
Sequence of Coagulation factor X (P00742 235-488 limits assumed): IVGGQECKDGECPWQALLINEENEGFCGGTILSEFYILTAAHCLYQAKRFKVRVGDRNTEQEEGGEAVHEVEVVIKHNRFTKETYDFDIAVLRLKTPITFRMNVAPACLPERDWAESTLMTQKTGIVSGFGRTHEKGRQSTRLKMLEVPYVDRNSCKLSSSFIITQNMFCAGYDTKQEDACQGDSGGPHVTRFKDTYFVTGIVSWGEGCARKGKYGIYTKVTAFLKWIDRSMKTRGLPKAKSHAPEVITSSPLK

In the case of O=C(CCS(=O)(=O)c1ccc2cc(Cl)ccc2c1)N1CCC(c2cnc3n2CCCC3)CC1, the IC50 (Coagulation factor X) is reported as 23 nM, the Activity (Plasma [1]) is reported as 0.48 µM and the pKa [2] is reported as 8.2. For the same compound, the Activity (Plasma [3]) was 3 µM, the Ratio (Plasma [4]) was 1.1 and the inhibition at 10 µM (CYP3A4) was 42%. It also gave a logD (physchem) of 2.2.

Cc1nc(C)n2c1CN(C1CCN(C(=O)CCS(=O)(=O)c3ccc4cc(Cl)ccc4c3)CC1)C2=O gave an IC50 (Coagulation factor X) of 5.3 nM, an Activity (Plasma [1]) of 1.2 µM and a pKa [2] of 5.4. For the same compound, the Activity (Plasma [3]) was 2.5 µM, the Ratio (Plasma [4]) was 2 and the inhibition at 10 µM (CYP3A4) was 62%. It also gave a logD (physchem) of 2.5.

In the case of O=C(CCS(=O)(=O)c1ccc2cc(Cl)ccc2c1)N1CCN(c2cccc3nc(CO)cn23)CC1, the IC50 (Coagulation factor X) is reported as 9.7 nM.

With Cc1ncc2n1C(=O)N(C1CCN(C(=O)CCS(=O)(=O)c3ccc4cc(Cl)ccc4c3)CC1)C2 the Activity (Plasma [1]) was 1 µM, the pKa [2] was 5 and the Activity (Plasma [3]) was 2 µM. It also gave an inhibition at 10 µM (CYP3A4) of 23%, a Ki (Prothrombin) of 6200 nM and a Ki [5] greater than 60000 nM. It also gave a Ki (Plasminogen) greater than 60000 nM, a Ki [6] greater than 60000 nM and a concentration at 5 min [7] of 291 ng/mL. The AUC(0-t) at 24 h [8] was 245 ng·h/mL, the MRT [9] was 0.7 h and the Vd [10] was 0.888 L/kg. For the same compound, the clearance [11] was 20.8 mL/min/kg, the concentration at 5 min [12] was 612 ng/mL and the AUC(0-t) at 24 h [13] was 565 ng·h/mL. It also gave an MRT [14] of 1 h, a Vd [15] of 0.556 L/kg and a clearance [16] of 9.02 mL/min/kg. It also gave a Cmax [17] of 145 ng/mL, a Tmax [18] of 1.2 h and an AUC(0-t) at 24 h [19] of 597 ng·h/mL. For the same compound, the MRT [20] was 3.6 h, the bioavailability [21] was 24% and the Cmax [22] was 269 ng/mL. The Tmax [23] was 2.3 h, the AUC(0-t) at 24 h [24] was 2590 ng·h/mL and the MRT [25] was 7 h. It also gave a bioavailability [26] of 46%, a Cmax [27] of 570 ng/mL and a Tmax [28] of 0.3 h. It also gave an MRT [29] of 1.5 h, an AUC(0-t) at 24 h [30] of 417 ng·h/mL and a Cmax [31] of 1200 ng/mL. It also gave a Tmax [32] of 0.8 h, an MRT [33] of 1.6 h and an AUC(0-t) at 24 h [34] of 2120 ng·h/mL. It also gave a Time (Rattus norvegicus [35]) of 490 s, a Time (Rattus norvegicus [36]) of 1040 s and a logD (physchem) of 2.3.

Cc1ncc(C2CCN(C(=O)CCS(=O)(=O)c3ccc4cc(Cl)ccc4c3)CC2)[nH]1 showed an IC50 (Coagulation factor X) of 120 nM, an Activity (Plasma [1]) of 2.5 µM and a pKa [2] of 7.9. For the same compound, the logD (physchem) was 2.

Compound Cc1ncc2n1C(=O)N(N1CCN(C(=O)CCS(=O)(=O)c3ccc4cc(Cl)ccc4c3)CC1)C2 has an IC50 (Coagulation factor X) of 6.9 nM, an Activity (Plasma [1]) of 0.61 µM and a pKa [2] of 5. For the same compound, the Activity (Plasma [3]) was 0.9 µM, the Ratio (Plasma [4]) was 2.8 and the inhibition at 10 µM (CYP3A4) was 38%. It also gave a logD (physchem) of 2.1.
